# Biological target: T1, OR10J5 (Homo sapiens) (UniProt Q8NHC4)
# T1 sequence (whole entry): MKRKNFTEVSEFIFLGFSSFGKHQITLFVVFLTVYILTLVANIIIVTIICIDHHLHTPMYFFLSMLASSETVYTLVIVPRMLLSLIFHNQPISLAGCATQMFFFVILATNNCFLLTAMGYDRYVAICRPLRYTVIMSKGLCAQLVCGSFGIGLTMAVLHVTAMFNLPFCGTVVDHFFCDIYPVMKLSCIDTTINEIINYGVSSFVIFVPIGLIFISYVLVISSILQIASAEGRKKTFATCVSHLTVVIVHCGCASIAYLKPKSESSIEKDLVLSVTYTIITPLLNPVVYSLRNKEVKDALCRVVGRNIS
# Conditions: stereoisomer not certain
# Outline: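 Whether a receptor–molecule pair is responsive (active) rests on the original authors' judgment that its measured signal was statistically different from baseline. Pairs without that judgment are non-responsive (inactive). Sources used varied assay methods, commonly transient luciferase assays in mammalian cell lines.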
# 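Further: active if original authors judged signal statistically different from baseline.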
row,SMILES,odorant receptor agonist call
1,C=CCOC(=O)Cc1ccccc1,inactive
2,C=CCc1ccccc1,inactive
3,O=c1cc(O)c2ccccc2o1,inactive
4,CCC1CCC(=O)O1 (stereo not given),inactive
5,Cc1c([N+](=O)[O-])c(C)c([N+](=O)[O-])c(C(C)(C)C)c1[N+](=O)[O-],inactive

# From the M2OR odorant receptor database
